Calls of active or inactive are those of the source. No cut-off for these calls is given here.

The subject of assay [1] is Mycobacterium tuberculosis. As to the kind of experiment: Reversal of isoniazid resistance in Mycobacterium tuberculosis Erdman harboring frameshift mutation in KatG at amino acid 6 assessed as reduction in surviving bacteria by measuring reduction in colony forming units at 1 uM incubated for 13 days. In kind it is functional, organism-based. To be noted: time 13.0 day.

Assay [2] relates to Mycobacterium tuberculosis. The experiment in a line: Antimycobacterial activity against Mycobacterium tuberculosis Erdman harboring frameshift mutation in KatG at amino acid 6 assessed as reduction in colony forming units at 1 uM incubated for 13 days. In kind it is functional, organism-based. Conditions: time 13.0 day. An outline of the steps: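 katG frameshift mutant grown to log phase in Sauton's medium, diluted to 5 × 10^7 CFU/mL, given 1 μM compound (imidazole salt in DMSO); IMD/DMSO vehicle controls. Incubated rolling at 37 °C. After 13 days, serial dilutions plated on 7H11 agar with ADC for CFU. Two experiments, each in duplicate; one-way ANOVA with Tukey's correction.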

Assay [3] concerns Mycobacterium tuberculosis. The experiment in a line: Antimycobacterial activity against Mycobacterium tuberculosis Erdman harboring frameshift mutation in KatG at amino acid 6 assessed as reduction in colony forming units at […] incubated for 13 days (reference value: 9.07 x 10^9 CFU/mL). In kind it is functional. To be noted: dose 2.5 µg/ml; time 13 day.

`O=C(O)C1CSc2c(C3CC3)c(Cc3cccc4ccccc34)cc(=O)n21.c1c[nH]cn1` (racemic): the outcome in assay [1] and in assay [2] was inactive.
In the case of `NNC(=O)c1ccncc1` [ISONIAZID], in assay [3], the Activity is 8.09 10^8CFU/ml.
On to `O=C(O)C1CSc2c(C3CC3)c(-c3cc(-c4ccc5ccccc5c4)no3)cc(=O)n21.c1c[nH]cn1` (racemic), for which the result in assay [1] was Active. Moreover, in assay [2], the outcome was inactive.
